Measured values as given in ChEMBL document CHEMBL5674869, “The Histone Methyltransferase Inhibitor A-366 Uncovers a Role for G9a/GLP in the Epigenetics of Leukemia” (PLoS One, 2015).
Activity calls are given as the source filed them. No cut-off for these calls is given here.

Tests used:
HT-1080 = assay: Antiproliferative activity against human HT-1080 cells after 2 days by Cell-Titer-Glo assay; type: functional, cell-based; settings: HT-1080, 48 h
Method in brief: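 ATCC tumor lines were grown in their recommended media with 10% FBS and STR-authenticated. Cells were exposed to compound for the stated number of days. Viable cells were read by CellTiter-Glo endpoint. Inhibition was the ratio of treated to untreated wells, with cell-free wells set as 100% inhibition. The EC50 was taken from the dose response.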

[1] = biological target: T1, Histone-lysine N-methyltransferase EHMT2 (Homo sapiens) (UniProt Q96KQ7); assay: Inhibition of G9a in human PC-3 cells assessed as effect on H3k4me3 levels at 0.3 to 3 uM after 72 hrs by Western blot analysis; type: cell-based; settings: dose 0.3-3 µM
T1 sequence (whole entry): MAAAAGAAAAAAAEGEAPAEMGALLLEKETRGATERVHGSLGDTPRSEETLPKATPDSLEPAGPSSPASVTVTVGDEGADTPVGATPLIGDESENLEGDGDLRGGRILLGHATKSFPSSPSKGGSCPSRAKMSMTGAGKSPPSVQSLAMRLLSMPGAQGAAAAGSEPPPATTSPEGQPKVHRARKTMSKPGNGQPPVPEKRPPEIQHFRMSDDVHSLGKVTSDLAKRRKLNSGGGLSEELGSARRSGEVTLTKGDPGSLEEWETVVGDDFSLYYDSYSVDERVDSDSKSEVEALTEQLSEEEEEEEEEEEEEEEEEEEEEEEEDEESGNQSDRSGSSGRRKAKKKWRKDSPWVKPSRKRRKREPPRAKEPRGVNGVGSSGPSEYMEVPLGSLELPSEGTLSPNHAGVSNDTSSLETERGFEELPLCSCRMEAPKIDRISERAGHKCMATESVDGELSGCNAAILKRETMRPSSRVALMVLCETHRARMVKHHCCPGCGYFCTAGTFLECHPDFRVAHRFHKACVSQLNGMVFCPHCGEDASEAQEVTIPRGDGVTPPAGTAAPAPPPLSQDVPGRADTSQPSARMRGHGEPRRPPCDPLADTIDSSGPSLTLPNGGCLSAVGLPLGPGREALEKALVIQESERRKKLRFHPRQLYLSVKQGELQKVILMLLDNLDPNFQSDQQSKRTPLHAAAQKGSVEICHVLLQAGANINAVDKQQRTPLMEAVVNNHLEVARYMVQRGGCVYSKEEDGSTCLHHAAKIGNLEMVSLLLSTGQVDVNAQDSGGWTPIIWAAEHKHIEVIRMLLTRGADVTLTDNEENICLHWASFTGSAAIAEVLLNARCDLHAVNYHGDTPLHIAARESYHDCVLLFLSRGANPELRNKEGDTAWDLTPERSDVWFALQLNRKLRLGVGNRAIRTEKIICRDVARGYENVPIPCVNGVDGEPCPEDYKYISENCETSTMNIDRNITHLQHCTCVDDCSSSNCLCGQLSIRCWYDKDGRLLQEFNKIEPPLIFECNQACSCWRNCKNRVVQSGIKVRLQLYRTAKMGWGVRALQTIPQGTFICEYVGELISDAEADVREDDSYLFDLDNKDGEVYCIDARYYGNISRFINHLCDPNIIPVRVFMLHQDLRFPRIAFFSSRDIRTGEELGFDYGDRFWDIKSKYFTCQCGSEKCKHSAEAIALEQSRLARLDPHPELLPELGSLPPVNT
Method in brief: (§1)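 PC-3 prostate cells incubated with DMSO, 0.3 or 3 μM compound for 72 h. Lysates probed by western blot with antibodies to H3K9me2, H3K4me2, H3K4me3, H3K9me3, H4K20me1, H4K20me3, H3K36me2 and H3K27me3.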

[2] = biological target: T1, Histone-lysine N-methyltransferase EHMT2 (Homo sapiens); assay: Inhibition of G9a in human PC-3 cells assessed as effect on H4k20me3 levels at 0.3 to 3 uM after 72 hrs by Western blot analysis; type: cell-based; settings: dose 0.3-3 µM; method in brief: as §1
[3] = biological target: T1, Histone-lysine N-methyltransferase EHMT2 (Homo sapiens); assay: Inhibition of G9a in human PC-3 cells assessed as effect on H3k27me3 levels at 0.3 to 3 uM after 72 hrs by Western blot analysis; type: cell-based; settings: dose 0.3-3 µM; method in brief: as §1
MDA-MB-231 = assay: Antiproliferative activity against human MDA-MB-231 cells assessed as effect on colony formation at 0.1 to 10 uM after 14 days by crystal violet staining based clonogenic assay; type: functional, cell-based; settings: dose 0.1-10 µM, time 14.0 day
Method in brief: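 Clonogenic assay: 500 live cells per well were seeded into six-well plates in drug-free medium. Compound diluted in culture medium was added 24 h later. Cells were cultured at 37°C, then fixed and stained with 0.2% crystal violet. Colonies were counted on an automated colony counter.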

MV4-11 [4] = assay: Antiproliferative activity against human MV4-11 cells after 14 days by Cell-titer Glo assay; type: functional, cell-based; settings: time 14.0 day
Method in brief: (§2)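 Leukemia cells (MV4;11 or HL-60) in medium with 10% FBS were treated with a dose range of compound for 14 days. Proliferation was read by CellTiter-Glo endpoint, with inhibition set against untreated controls and cell-free wells as 100% inhibition. Viability was also measured in parallel by trypan blue exclusion.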

MV4-11 [5] = assay: Induction of cell cycle arrest in human MV4-11 cells assessed as increase in subG0/G1 cells after 14 days by propidium iodide staining based flow cytometry; type: functional; settings: time 14.0 day
Method in brief: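 MV4;11 cells treated 14 days with compound over a concentration range. They were then washed in cold PBS and stained 20 min with 50 μg/ml propidium iodide, 0.1 mg/ml RNase A, 0.1% BSA and 0.1% Triton X-100. Cell-cycle DNA content, including sub-G1/G0 fraction, measured by flow cytometry on BD LSR-II.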

HL-60 = assay: Antiproliferative activity against human HL-60 cells after 14 days by Cell-titer Glo assay; type: functional, cell-based; settings: time 14.0 day; method in brief: as §2
Mus musculus = assay: Decrease in H3K9me2 level in SCID/beige mouse tumor xenografted with human MV4-11 cells at 30 mg/kg/day via osmotic-mini pump for 7 days by alphaLisa assay; type: functional, organism-based; settings: Neoplasm, time 7.0 day
Method in brief: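 Female SCID-beige mice, 6–8 weeks old, received 5 x 10^6 MV4;11 cells in 50% Matrigel subcutaneously in the flank. At about 200 mm3, compound was given at 30 mg/kg/day by osmotic mini-pump in 98% PEG-400/2% Tween-80. In the PK/PD arm, tumors were harvested at the stated day and H3K9me2 was measured by AlphaLISA relative to vehicle.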

[6] = Drug level in SCID/beige mouse liver xenografted with human MV4-11 cells at 30 mg/kg/day via osmotic-mini pump; type: ADME, organism-based; settings: in vivo
Method in brief: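 Tumor-bearing SCID-beige female mice (6–8 wk) with subcutaneous flank MV4;11 xenografts (5 x 10^6 cells in 50% Matrigel, grown to ~200 mm3). Compound given by osmotic mini-pump at 30 mg/kg/day in 98% PEG-400/2% Tween-80. Separate PK/PD arm sacrificed after 2, 7 and 14 days of treatment; plasma and tissues collected and analyzed for drug levels.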

[7] = biological target: T1, Histone-lysine N-methyltransferase EHMT2 (Homo sapiens); assay: Inhibition of G9a in human MV4-11 cells assessed as increase in cell differentiation marker CD11b for 14 days by flow cytometry; settings: time 14.0 day

| EC50 (HT-1080) [nM] | inhibition [1] | inhibition [2] | inhibition [3] | Drug uptake [6] | inhibition [7] | Structure (SMILES) | Activity (MDA-MB-231) | Activity (MV4-11 [4]) | Activity (MV4-11 [5]) | Activity (HL-60) | inhibition (Mus musculus) |
| --- | --- | --- | --- | --- | --- | --- | --- | --- | --- | --- | --- |
| 1400 | – | – | – | – | – | COc1cc2c(NC3CCN(C(C)C)CC3)nc(C3CCCCC3)nc2cc1OCCCN1CCCC1 | – | – | – | – | – |
| – | inactive | inactive | inactive | Active | Active | COc1cc2c(cc1OCCCN1CCCC1)N=C(N)C21CCC1 | inactive | Active | Active | Active | Active |
